This note sets out measurements from ChEMBL document CHEMBL3272299, “Antineoplastic agents. 1. N-Protected vinyl, 1,2-dihaloethyl, and cyanomethyl esters of phenylalanine” (J Med Chem, 1977).

Activity calls are given as the source filed them. No cut-off for these calls is given here.

Data set [1] is described as follows: Chemical stability of the compound assessed as optical rotation. The class given is physicochemical.
Data set [2] relates to W256. As to the kind of experiment: Antitumor activity against rat Walker 256 cells allografted in Sprague-Dawley rat assessed as host survival days at 2.5 mg/kg, ip qd. The class given is functional. The note with it: route intraperitoneal. The method in brief: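 Walker 256 ascites cells were implanted ip into male Sprague-Dawley rats (75 ± 10 g). Compound in 0.05% Tween-water was given ip at 2.5 mg/kg/day, and the day of death was recorded. T/C was calculated from the mean survival time per group according to the NIH protocol. Melphalan served as the internal standard.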

Data set [3] deals with Ehrlich. As to the kind of experiment: Antitumor activity against mouse EAC allografted in CF1 mouse assessed as inhibition of tumor growth at 33 mg/kg/day measured on day 7. The class given is functional. The note with it: 168 h.
In data set [4] the test system is P388. As to the kind of experiment: Antitumor activity against mouse P388 cells allografted in DBA/2 mouse assessed as host survival at 20 mg/kg, ip qd. The class given is functional. The note with it: route intraperitoneal. In a few lines:
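P388 leukaemia cells were implanted on day 0 in male DBA/2 mice (20 g). Compound was dosed ip at 20 mg/kg/day. T/C survival values were calculated according to the NIH protocol. 5-Fluorouracil served as the internal standard.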

Data set [5] in a line: Chemical stability of the compound by TLC analysis. The class given is physicochemical.
In data set [6] the test system is Ehrlich. As to the kind of experiment: Antitumor activity against mouse EAC allografted in CF1 mouse assessed as host survival at 33 mg/kg/day measured on day 7. The class given is functional, organism-based.
Data set [7] can be described thus: Acute toxicity in CF1 mouse. The class given is organism-based. The settings on record: in vivo.
In data set [8] the test system is P388. As to the kind of experiment: Antitumor activity against mouse P388 cells allografted in DBA/2 mouse assessed as tumor growth inhibition at 20 mg/kg, ip qd relative to control. The class given is functional. The settings on record: route intraperitoneal.
The test system of data set [9] is W256. As to the kind of experiment: Antitumor activity against rat Walker 256 cells allografted in Sprague-Dawley rat assessed as tumor growth inhibition at 2.5 mg/kg, ip qd relative to control. The class given is functional. The note with it: route intraperitoneal.
Data set [10] concerns Ehrlich. As to the kind of experiment: Antitumor activity against mouse EAC allografted in CF1 mouse assessed as tumor volume at 33 mg/kg/day measured on day 7. The class given is functional.

As to `C=COC(=O)[C@H](Cc1ccccc1)NC(=O)OCc1ccccc1`, the Stability result in data set [1] and in data set [5] was “Stable” throughout. Further, the Survival in the data set with W256 [2] stood at 18.1 days; in the data set with P388 [4], 8.1 days. Moreover, the inhibition in vivo – broadly, the share of the control response that was lost under treatment – at 33 mg/kg/day in the data set with Ehrlich [3] was determined as 99.9%. In addition, the Survival entry in the data set with Ehrlich [6] is “Active”. Moreover, the LD50 (usually the dose at which mortality reaches 50%) in data set [7] is over 6150 µmol/kg. Also, the T/C is on record as 100 with P388 [8] and 226 in the data set on W256 [9]. Further, the Activity with Ehrlich [10] is 0.1 mL.
Consider `O=C(N[C@@H](Cc1ccccc1)C(=O)OC(Br)CBr)OCc1ccccc1` (some centres not stated), for which the results for the Survival with W256 [2] and with P388 [4] were 23 days and 6.7 days, respectively. The inhibition in vivo at 33 mg/kg/day in the data set with Ehrlich [3] stood at 100%. Also, the Survival result in the data set on Ehrlich [6] was “Active”. The LD50 in data set [7] is 150 µmol/kg. The T/C is 83 in the data set on P388 [8] and 305 in the data set with W256 [9]. Besides, the Activity in the data set on Ehrlich [10] came to 0 mL.
As to `N[C@@H](Cc1ccc(N(CCCl)CCCl)cc1)C(=O)O` [MELPHALAN], in the data set on W256 [2], the Survival stood at 23 days. Moreover, in the data set on Ehrlich [3], the inhibition in vivo at 33 mg/kg/day was 99%. For the same compound, the Survival result in the data set on Ehrlich [6] was “Active”. Also, the T/C in the data set on W256 [9] worked out at 305. In addition, in the data set with Ehrlich [10], the Activity was 0.1 mL.
For the compound `Cc1ccc(S(=O)(=O)N[C@@H](Cc2ccccc2)C(=O)OCC#N)cc1`, the Stability entry in data set [1] and in [5] was “Stable” each time. Moreover, the Survival came out at 8.5 days in the data set on W256 [2] and 9.1 days in the data set with P388 [4]. Further, the inhibition in vivo at 33 mg/kg/day in the data set with Ehrlich [3] is 97%. Moreover, in [7], the LD50 came out at 730 µmol/kg. The T/C in the data set with P388 [8] was 112; with W256 [9], 113. Besides, the Activity in the data set on Ehrlich [10] came to 0.4 mL.
As to `Sc1ncnc2nc[nH]c12` [MERCAPTOPURINE ANHYDROUS], the inhibition in vivo at 33 mg/kg/day in the data set with Ehrlich [3] worked out at 99.6%. Further, the Survival with P388 [4] was 12 days. Also, the Survival entry in the data set on Ehrlich [6] was “Active”. Moreover, the T/C with P388 [8] was 148. In addition, in the data set on Ehrlich [10], the Activity worked out at 0.7 mL.
On to `O=C(N[C@H](Cc1ccccc1)C(=O)OC(Br)CBr)OCc1ccccc1` (some centres not stated), for which the figures for the Survival with W256 [2] and with P388 [4] were 8.7 days and 7.5 days, respectively. Also, the inhibition in vivo at 33 mg/kg/day in the data set with Ehrlich [3] was 100%. Further, the Survival result with Ehrlich [6] is “Active”. In [7], this compound showed an LD50 of 310 µmol/kg. Besides, the results for the T/C in the data set on P388 [8] and with W256 [9] were 92 and 117, respectively. Besides, the Activity with Ehrlich [10] was determined as 0 mL.
Take `N#CCOC(=O)C(Cc1ccccc1)NC(=O)OCc1ccccc1` (racemic): the Stability entry in [1] and in data set [5] was “Stable” throughout. Further, the inhibition in vivo at 33 mg/kg/day in the data set on Ehrlich [3] amounted to 86%. Besides, the Survival result in the data set on Ehrlich [6] is “Active”. In data set [7], this compound returned an LD50 of 760 µmol/kg. Moreover, the Activity in the data set on Ehrlich [10] came out at 0.4 mL.
Consider `C=COC(=O)[C@@H](Cc1ccccc1)NC(=O)OCc1ccccc1`, for which the Stability entry in [1] and in [5] was “Stable” in each case. Also, in the data set on Ehrlich [3], the inhibition in vivo at 33 mg/kg/day stood at 36%. The Survival result with Ehrlich [6] is “Active”. The same compound had an LD50 in data set [7] of 1540 µmol/kg. Moreover, the Activity with Ehrlich [10] is 3.6 mL.
As for `N#CCOC(=O)[C@H](Cc1ccccc1)NC(=O)OCc1ccccc1`, the Stability entry in data set [1] and in [5] was “Stable” throughout. For the same compound, the Survival with W256 [2] was 8.5 days; in the data set on P388 [4], 6.6 days. In addition, in the data set with Ehrlich [3], the inhibition in vivo at 33 mg/kg/day came to 99.9%. Besides, the Survival entry in the data set with Ehrlich [6] is “Active”. The same compound gave an LD50 in [7] of 440 µmol/kg. For the same compound, the T/C in the data set with P388 [8] was determined as 82; in the data set on W256 [9], 113. Also, the Activity in the data set on Ehrlich [10] turned out to be 0.2 mL.
